By pIC50 is commonly meant −log10 of the IC50, conventionally taken in molar units. Broadly, the pEC50 is −log10 of the EC50, conventionally taken in molar units. In general, pKi refers to the Ki on a negative log10 scale, so that one unit is a factor of ten.

The text below walks through data of ChEMBL document CHEMBL1151859, “Structure-activity relationship studies of a novel series of anthrax lethal factor inhibitors” (Bioorg Med Chem, 2009).

In data set [1] the target is Matrix metalloproteinase-9 (Homo sapiens) (UniProt P14780). In words: Inhibition of human MMP9 up to 100 uM by fluorescence peptide cleavage assay. Put shortly:
(§1)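 Pro-MMP-2 or pro-MMP-9 activated with 1 mM APMA (20 min or 2 h, respectively), then used at 10 μg/mL with 5-FAM/QXL520 peptide substrate in kit assay buffer.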

The target in data set [2] is 72 kDa type IV collagenase (Homo sapiens) (UniProt P08253). In words: Inhibition of human MMP2 up to 100 uM by fluorescence peptide cleavage assay. The method in brief: as §1
The next data set has as its target T1, Lethal factor (Bacillus anthracis, UniProt P15917).
T1 sequence (P15917 whole entry): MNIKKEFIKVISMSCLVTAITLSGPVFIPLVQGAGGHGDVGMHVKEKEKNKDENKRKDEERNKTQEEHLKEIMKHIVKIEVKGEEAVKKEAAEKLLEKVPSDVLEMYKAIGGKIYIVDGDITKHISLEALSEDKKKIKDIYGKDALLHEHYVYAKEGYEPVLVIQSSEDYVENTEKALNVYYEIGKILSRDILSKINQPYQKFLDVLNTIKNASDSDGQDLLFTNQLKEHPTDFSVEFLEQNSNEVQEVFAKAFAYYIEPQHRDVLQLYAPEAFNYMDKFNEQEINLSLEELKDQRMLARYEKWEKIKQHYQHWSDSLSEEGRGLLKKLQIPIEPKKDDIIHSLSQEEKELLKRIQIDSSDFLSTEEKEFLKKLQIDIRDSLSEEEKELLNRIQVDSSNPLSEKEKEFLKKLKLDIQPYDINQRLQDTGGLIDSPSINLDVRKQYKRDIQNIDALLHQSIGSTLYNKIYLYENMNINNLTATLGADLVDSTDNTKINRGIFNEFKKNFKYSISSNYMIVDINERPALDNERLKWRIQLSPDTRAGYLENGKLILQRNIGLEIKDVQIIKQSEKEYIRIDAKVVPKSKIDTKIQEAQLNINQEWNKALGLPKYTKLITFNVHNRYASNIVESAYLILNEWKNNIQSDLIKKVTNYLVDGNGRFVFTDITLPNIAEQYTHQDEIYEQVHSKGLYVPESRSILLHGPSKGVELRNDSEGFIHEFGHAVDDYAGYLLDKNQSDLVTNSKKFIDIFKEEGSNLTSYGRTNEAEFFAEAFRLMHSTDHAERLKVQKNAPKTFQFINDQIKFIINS
In words: Inhibition of Bacillus anthracis lethal factor assessed as cleavage of MAPKK by fluorescence peptide cleavage assay.

A short description of data set [3]: Chemical stability of the compound. Format: physicochemical.
Data set [4] can be described thus: Solubility at 500 uM. Format: physicochemical.
The next data set deals with RAW264.7. In words: Protection against anthrax protective antigen-38/LF-induced cell death in mouse RAW264.7 cells pretreated for 2 hrs followed by PA38/LA challenge assessed as cell viability measured after 4 hrs by ATPlite assay. Format: functional, cell-based. Background: In ATP-based viability assays light output follows the ATP content of the culture.
Data set [5] concerns HeLa. In words: Protection against anthrax protective antigen-38/LF-induced cell death in human HeLa cells assessed as MEK1 cleavage at 30 uM treated 90 mins after PA38/LA challenge immunoblotting assay. Format: functional, cell-based. (In general: A western blot detects proteins with antibodies after separation by electrophoresis.)
Data set [6] deals with HeLa. In words: Protection against anthrax protective antigen-38/LF-induced cell death in human HeLa cells assessed as MEK1 cleavage at 300 uM treated 90 mins after PA38/LA challenge immunoblotting assay. Format: functional, cell-based.
Data set [7] deals with Bacillus anthracis. In words: Antibacterial activity against Bacillus anthracis Sterene infected in A/J mouse assessed as mouse survival at 25 mg/kg, ip daily after 24 hrs of infection for 8 days relative to control. Format: functional, organism-based. Set-up: dose 25 mg/kg.
Data set [8] relates to HeLa. In words: Protection against anthrax protective antigen-38/LF-induced cell death in human HeLa cells assessed as MEK1 cleavage at 100 uM treated 90 mins after PA38/LA challenge immunoblotting assay. Format: functional, cell-based.
For data set [9], the system named is Bacillus anthracis. In words: Antibacterial activity against Bacillus anthracis Sterene infected in A/J mouse assessed as mouse survival at 25 mg/kg, ip daily after 24 hrs of infection for 8 days. Format: functional, organism-based. Set-up: dose 25 mg/kg.

pEC50, pIC50, pKi: −log10 of the molar value. Calls of active or inactive are those of the source. The rule behind the calls is not given here. Where only a bound is given, the exact number is not on record here.

Chain of Matrix metalloproteinase-9 (Homo sapiens) (P14780 whole entry): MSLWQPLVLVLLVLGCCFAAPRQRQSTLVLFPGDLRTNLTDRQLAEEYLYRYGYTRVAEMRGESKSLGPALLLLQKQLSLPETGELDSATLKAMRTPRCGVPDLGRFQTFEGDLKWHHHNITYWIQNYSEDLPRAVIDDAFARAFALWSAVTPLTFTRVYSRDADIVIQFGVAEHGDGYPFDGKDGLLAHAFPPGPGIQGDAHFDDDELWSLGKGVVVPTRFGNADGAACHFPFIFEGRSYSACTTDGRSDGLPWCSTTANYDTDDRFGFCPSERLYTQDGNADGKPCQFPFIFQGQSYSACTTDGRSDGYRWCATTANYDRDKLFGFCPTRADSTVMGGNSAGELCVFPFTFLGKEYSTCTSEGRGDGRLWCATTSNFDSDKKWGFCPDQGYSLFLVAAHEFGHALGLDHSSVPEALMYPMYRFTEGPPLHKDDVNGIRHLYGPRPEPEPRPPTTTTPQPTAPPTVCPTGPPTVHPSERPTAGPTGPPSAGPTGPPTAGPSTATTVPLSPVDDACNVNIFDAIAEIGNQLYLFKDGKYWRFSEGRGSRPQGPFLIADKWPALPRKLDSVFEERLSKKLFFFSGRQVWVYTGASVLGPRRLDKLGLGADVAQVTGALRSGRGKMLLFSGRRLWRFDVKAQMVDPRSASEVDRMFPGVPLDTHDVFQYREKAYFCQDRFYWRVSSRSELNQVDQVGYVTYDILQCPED
Chain of 72 kDa type IV collagenase (Homo sapiens) (P08253 110-660 limits assumed): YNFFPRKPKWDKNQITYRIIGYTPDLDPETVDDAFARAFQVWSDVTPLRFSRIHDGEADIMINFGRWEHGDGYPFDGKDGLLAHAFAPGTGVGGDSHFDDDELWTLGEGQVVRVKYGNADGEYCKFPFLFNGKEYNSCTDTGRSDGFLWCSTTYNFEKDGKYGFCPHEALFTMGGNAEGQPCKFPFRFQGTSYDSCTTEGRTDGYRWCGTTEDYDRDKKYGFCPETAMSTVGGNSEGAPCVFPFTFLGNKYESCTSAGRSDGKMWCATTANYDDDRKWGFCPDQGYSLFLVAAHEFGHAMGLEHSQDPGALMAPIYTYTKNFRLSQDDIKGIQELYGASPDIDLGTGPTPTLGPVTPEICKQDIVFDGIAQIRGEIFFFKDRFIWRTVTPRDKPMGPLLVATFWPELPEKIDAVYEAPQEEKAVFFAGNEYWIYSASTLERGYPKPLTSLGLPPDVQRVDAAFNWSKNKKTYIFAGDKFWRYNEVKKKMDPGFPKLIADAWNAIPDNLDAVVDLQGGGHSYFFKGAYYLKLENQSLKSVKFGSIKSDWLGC

With `Cc1ccc(NS(=O)(=O)c2cccs2)cc1C(F)(F)F`, the outcome in [1] and in [2] was inactive. Besides, at Lethal factor, the pIC50 was below 4.00. With `Cc1csc(NS(=O)(=O)c2ccc([N+](=O)[O-])cc2)c1-c1nc2ccccc2s1`, in data set [3], the Stability came out at 99%. In addition, the solubility result in [4] is “Insoluble”. For the same compound, the negative-log IC50 (pIC50) at Lethal factor is 4.96. As to `O=S(=O)(Nc1sccc1-c1nc2ccccc2s1)c1ccc(-c2ccc(Cl)cc2)cc1`, the solubility result in data set [4] is listed as “Insoluble”. In addition, the pEC50 with RAW264.7 was 6.60. Further, at Lethal factor, the pIC50 was 5.52 and the pKi is 5.77. Consider `COc1ccc(-c2ccc(S(=O)(=O)Nc3cccs3)cc2)cc1`, for which the outcome in data set [1] and in data set [2] was inactive. The pIC50 on Lethal factor is below 4.30. Turning to `O=S(=O)(Nc1cccc(C(F)(F)F)c1)c1cccs1`, the outcome in [1] and in data set [2] was inactive. Moreover, the pIC50 at Lethal factor was below 4.00. On to `Cc1ccc(S(=O)(=O)Nc2cccs2)cc1Cl`, for which the outcome in data set [1] and in data set [2] was inactive. At Lethal factor, the pIC50 is below 4.30. `CC(C)(C)C(=O)CSC1=NNC(c2ccccc2)S1` (stereo not drawn): in the data set on HeLa [5], the outcome was inactive. `O=S(=O)(Nc1ccccc1)c1cccs1`: the outcome in data set [1] and in data set [2] was inactive. Moreover, the negative logarithm of the IC50 (pIC50) at Lethal factor was below 4.00. As to `Nc1ccc(Nc2ccc(N)cc2S(=O)(=O)O)cc1`, the result in the data set with HeLa [6] was Active.

Regarding `CC(C)(C)c1ccc(-c2noc(C(=O)NNC(=S)Nc3ccc(C(F)(F)F)cc3)n2)cc1`, the outcome with HeLa [5] was Active. On to `CCOC(=O)CCc1c(CC(=O)OCC)c[nH]c1/C=N/O`, for which the outcome with HeLa [5] was inactive. With `Cc1ccc(S(=O)(=O)Nc2sccc2-c2nc3ccccc3s2)cc1Cl`, the Stability in data set [3] is on record as 99%. Also, the outcome in the data set on Bacillus anthracis [7] was Active. For the same compound, in the data set on RAW264.7, the pEC50 was 6.00. Further, at Lethal factor, the pIC50 is 5.18.

Turning to `O=S(=O)(Nc1sccc1-c1nc2ccccc2s1)c1ccc2ncsc2c1`, the Stability in data set [3] turned out to be 99.9%. In the data set with RAW264.7, the pEC50 is 5.80. Moreover, the negative-log IC50 (pIC50) on Lethal factor was 5.00.

For `Cc1csc(NS(=O)(=O)c2cc(Cl)c(Cl)cc2Cl)c1-c1nc2ccccc2s1`, the negative logarithm of the IC50 (pIC50) at Lethal factor is 4.82.

In the case of `Cc1c(S(=O)(=O)Nc2sccc2-c2nc3ccccc3s2)sc2ccccc12`, on Lethal factor, the negative logarithm of the IC50 (pIC50) was 5.00.

Turning to `Cc1csc(NS(=O)(=O)c2cccc(Cl)c2F)c1-c1nc2ccccc2s1`, the negative-log IC50 (pIC50) at Lethal factor is 4.00.

For the compound `Cc1nnc(-c2cccc(S(=O)(=O)Nc3sccc3-c3nc4ccccc4s3)c2)o1`, the pIC50 on Lethal factor is 4.60. In the case of `O=C(NCc1ccc(S(=O)(=O)Nc2sccc2-c2nc3ccccc3s2)s1)c1ccc(Cl)cc1`, the pIC50 on Lethal factor was 4.85. On the same count and under the same terms, the result for `CC(=O)Nc1ccc(S(=O)(=O)Nc2scc(C)c2-c2nc3ccccc3s2)cc1` reads 4.85. In data set [3], `COc1ccc(-c2ccc(S(=O)(=O)Nc3sccc3-c3nc4ccccc4s3)cc2)cc1` registered a Stability of 84%. The outcome with HeLa [8] and with Bacillus anthracis [9] was Active. Moreover, in [4], the solubility entry is “Insoluble”. Further, in the data set on RAW264.7, the pEC50 is 6.30. The pIC50 at Lethal factor was 5.42. With `CC(C)(C)c1ccc(S(=O)(=O)Nc2sccc2-c2nc3ccccc3s2)cc1`, the negative logarithm of the IC50 (pIC50) on Lethal factor was 4.89.

As to `Cc1csc(N(S(=O)(=O)c2ccc(OC(F)(F)F)cc2)S(=O)(=O)c2ccc(OC(F)(F)F)cc2)c1-c1nc2ccccc2s1`, on Lethal factor, the negative logarithm of the IC50 (pIC50) was below 4.00.

For the compound `Cc1cc(S(=O)(=O)N[C@H](C(=O)NO)C2CCOCC2)ccc1F`, the outcome in the data set on HeLa [5] was Active. Take `Cc1csc(NS(=O)(=O)c2cccc(Cl)c2C)c1-c1nc2ccccc2s1`: on Lethal factor, the negative-log IC50 (pIC50) is 4.00. With `O=S(=O)(Nc1cccs1)c1ccc(-c2ccc(Cl)cc2)cc1`, the outcome in data set [1] and in [2] was inactive. Further, the negative logarithm of the IC50 (pIC50) at Lethal factor is below 4.30. Take `Cc1csc(NS(=O)(=O)c2ccc(Cl)c(C(F)(F)F)c2)c1-c1nc2ccccc2s1`: the pIC50 on Lethal factor was 4.96. Take `Cc1ccc(S(=O)(=O)Nc2scc(C)c2-c2nc3ccccc3s2)cc1[N+](=O)[O-]`: the negative-log IC50 (pIC50) at Lethal factor was 4.32. Same read-out and setting: in the case of `Cc1cc(S(=O)(=O)Nc2sccc2-c2nc3ccccc3s2)ccc1F` it was 4.92. On to `O=S(=O)(Nc1sccc1-c1nc2ccccc2s1)c1ccc(-c2ccc(Cl)c(Cl)c2)cc1`, for which the pIC50 at Lethal factor is 5.14. `O=S(=O)(Nc1sccc1-c1nc2ccccc2s1)c1ccc(Cl)cc1F`: the pIC50 on Lethal factor was 4.74. Regarding `O=S(=O)(Nc1sccc1-c1nc2ccccc2s1)c1ccc(S(=O)(=O)N2CCOCC2)cc1`, the pIC50 on Lethal factor was 4.77. On to `Cc1csc(NS(=O)(=O)c2ccc(OC(F)(F)F)cc2)c1-c1nc2ccccc2s1`, for which the negative logarithm of the IC50 (pIC50) on Lethal factor was 4.74.

As to `O=S(=O)(Nc1sccc1-c1nc2ccccc2s1)c1ccc(Cl)cc1`, on Lethal factor, the negative logarithm of the IC50 (pIC50) was 4.82. Turning to `COc1ccc(-c2ccc(S(=O)(=O)Nc3sccc3-c3nc4ccccc4s3)cc2)cc1OC`, the negative logarithm of the IC50 (pIC50) at Lethal factor was 5.05. On to `O=S(=O)(Nc1nc2ccccc2s1)c1ccc(-c2ccc(Cl)cc2)cc1`, for which the pIC50 on Lethal factor was below 4.30.

Consider `Cc1csc(N)c1-c1nc2ccccc2s1`, for which, at Lethal factor, the negative-log IC50 (pIC50) is below 4.00.

On to `O=S(=O)(Nc1sccc1-c1nc2ccccc2s1)c1ccccc1`, for which the negative-log IC50 (pIC50) at Lethal factor is 4.41.

Turning to `Cc1ccc(NS(=O)(=O)c2cccs2)cc1Cl`, the result in data set [1] and in data set [2] was inactive. In addition, the pIC50 on Lethal factor is below 4.00.

`Cc1csc(NS(=O)(=O)c2ccc(Cl)cc2F)c1-c1nc2ccccc2s1`: the negative logarithm of the IC50 (pIC50) on Lethal factor was 4.72.
